In ChEMBL document CHEMBL1145444, “Mechanism-based thrombin inhibitors: design, synthesis, and molecular docking of a new selective 2-oxo-2H-1-benzopyran derivative” (J Med Chem, 2007):
One block for each compound: values may come before it.

Legend:
[1] = biological target: Prothrombin (Homo sapiens) (UniProt P00734); assay: Ratio of kcat for thrombin to Ki for thrombin
Summary of the method: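 Partition ratio is the ratio of product released per inactivation event, calculated as k_cat/k_i, on thrombin.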

Homo sapiens [2] = organism: Homo sapiens; assay: Selectivity for thrombin over alpha chymotrypsin
Summary of the method: (§1)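 Inactivation rate constant (k_i) and K_I were determined by one of two methods depending on the protease. In the progress-curve method, inhibitor competes with a chromogenic substrate. In the preincubation method, enzyme and inhibitor are incubated first and remaining activity is sampled at regular time intervals. k_i/K_I serves as the potency index, and selectivity is taken as the ratio of k_i/K_I between proteases.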

[3] = biological target: Prothrombin (Homo sapiens) (UniProt P00734); assay: Inhibition of thrombin assessed as residual activity at 100 uM after 10 min
Summary of the method: (§2)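 Isolated, purified thrombin was incubated with inhibitor for 10 min, then its proteolytic activity was measured. Screening used 100 µM inhibitor, with lower concentrations for potent compounds. Values are reported as percentage of residual enzyme activity.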

[4] = biological target: Prothrombin (Homo sapiens) (UniProt P00734); assay: Ratio of Ki for thrombin to K(inactivation) for thrombin; summary of the method: as §1
Homo sapiens [5] = organism: Homo sapiens; assay: Ratio of Ki for alpha chymotrypsin to K(inactivation) for alpha chymotrypsin; summary of the method: as §1
[6] = biological target: Prothrombin (Homo sapiens) (UniProt P00734); assay: Inhibition of thrombin assessed as residual activity at 2 uM after 10 min; summary of the method: as §2
[7] = biological target: Prothrombin (Homo sapiens) (UniProt P00734); assay: Inhibition of thrombin assessed as residual activity at 10 uM after 10 min; summary of the method: as §2

- partition ratio kcat/ki [1]: 1.8
- Ratio (Homo sapiens [2]): 0.13
SMILES: O=C(Oc1cc(Cl)ccc1Cl)c1cc2cc(CCl)ccc2oc1=O

- Activity [3]: 60%
SMILES: Nc1ccc(Cl)cc1OC(=O)c1cc2cc(CCl)ccc2oc1=O

- Activity [3]: 110%
SMILES: O=C(Nc1cc(Cl)ccc1O)c1cc2cc(CCl)ccc2oc1=O

- Activity [3]: 90%
SMILES: O=C(Oc1cccc(Cl)c1)c1cc2cc(Oc3ccccc3)ccc2oc1=O

- Activity [3]: 95%
SMILES: CCOC(=O)COc1ccc(Cl)cc1COC(=O)c1cc2cc(CCl)ccc2oc1=O

- Activity [3]: 91%
SMILES: O=C(Nc1cc(Cl)ccc1Cl)c1cc2cc(CCl)ccc2oc1=O

- Activity [3]: 101%
SMILES: O=C(OCc1cc(Cl)ccc1O)c1cc2cc(CCl)ccc2oc1=O

- Activity [3]: 94%
SMILES: O=C(Oc1cc(Cl)ccc1Cl)c1cc2cc(Oc3ccccc3)ccc2oc1=O

- Ratio [4]: 3460 M⁻¹ s⁻¹
- partition ratio kcat/ki [1]: 13.5
- Ratio (Homo sapiens [2]): 5
- Ratio (Homo sapiens [5]): 755 M⁻¹ s⁻¹
- Activity [6]: 11%
- Activity [7]: 3%
SMILES: CCNC(=O)COc1ccc(Cl)cc1OC(=O)c1cc2cc(CCl)ccc2oc1=O

- partition ratio kcat/ki [1]: 2.8
- Ratio (Homo sapiens [2]): 0.01
SMILES: O=C(Oc1cccc(Cl)c1)c1cc2cc(CCl)ccc2oc1=O

- Activity [3]: 103%
SMILES: O=C(OCc1cc(Cl)ccc1Cl)c1cc2cc(CCl)ccc2oc1=O
